Assays:
[1] = molecular target: T1, Quinolone resistance protein NorA (Staphylococcus aureus) (UniProt P0A0J7); assay: Inhibition of NorA efflux pump in Staphylococcus aureus 1199B assessed as fold reduction of ciprofloxacin MIC at 6.25 ug/ml
T1 sequence (whole entry): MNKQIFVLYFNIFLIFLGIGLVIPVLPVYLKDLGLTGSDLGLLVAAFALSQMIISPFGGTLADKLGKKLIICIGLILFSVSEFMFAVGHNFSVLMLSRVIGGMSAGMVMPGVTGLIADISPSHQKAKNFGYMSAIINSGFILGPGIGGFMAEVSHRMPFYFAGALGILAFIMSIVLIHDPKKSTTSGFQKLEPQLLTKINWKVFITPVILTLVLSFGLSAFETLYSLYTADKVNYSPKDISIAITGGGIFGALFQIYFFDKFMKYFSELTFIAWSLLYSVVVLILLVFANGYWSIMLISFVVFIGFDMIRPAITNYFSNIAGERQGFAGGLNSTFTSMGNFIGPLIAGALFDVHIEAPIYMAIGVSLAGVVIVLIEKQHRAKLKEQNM
How it was run: (§1)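 Broth checkerboard synergy in Mueller–Hinton broth with twofold serial dilutions. Each candidate EPI was run at seven concentrations (100–1.56 µg/mL) against ciprofloxacin at 10 concentrations (16–0.03 µg/mL). Incubation was 18 h at 37 °C, and growth was scored visually. The fold drop in ciprofloxacin MIC was read at the stated EPI concentration.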

[2] = molecular target: T1, Quinolone resistance protein NorA (Staphylococcus aureus); assay: Inhibition of NorA efflux pump in Staphylococcus aureus 1199B assessed as fold reduction of ciprofloxacin MIC at 1.5 ug/ml; how it was run: as §1
[3] = molecular target: T1, Quinolone resistance protein NorA (Staphylococcus aureus); assay: Inhibition of NorA efflux pump in Staphylococcus aureus 1199 assessed as fold reduction of ciprofloxacin MIC at 6.25 ug/ml; how it was run: as §1
[4] = molecular target: T1, Quinolone resistance protein NorA (Staphylococcus aureus); assay: Inhibition of NorA efflux pump in Staphylococcus aureus 1199 assessed as fold reduction of ciprofloxacin MIC at 1.5 ug/ml; how it was run: as §1
[5] = molecular target: T1, Quinolone resistance protein NorA (Staphylococcus aureus); assay: Inhibition of NorA efflux pump in Staphylococcus aureus 1199B assessed as fold reduction of ciprofloxacin MIC at 25 ug/ml; how it was run: as §1
[6] = molecular target: T1, Quinolone resistance protein NorA (Staphylococcus aureus); assay: Inhibition of NorA efflux pump in Staphylococcus aureus 1199 assessed as fold reduction of ciprofloxacin MIC at 25 ug/ml; how it was run: as §1
[7] = molecular target: T1, Quinolone resistance protein NorA (Staphylococcus aureus); assay: Inhibition of NorA efflux pump in Staphylococcus aureus 1199B assessed as fold reduction of ciprofloxacin MIC at >100 ug/ml
[8] = molecular target: T1, Quinolone resistance protein NorA (Staphylococcus aureus); assay: Inhibition of NorA efflux pump in Staphylococcus aureus 1199 assessed as fold reduction of ciprofloxacin MIC at >100 ug/ml; how it was run: as §1
[9] = molecular target: T1, Quinolone resistance protein NorA (Staphylococcus aureus); assay: Inhibition of NorA efflux pump in Staphylococcus aureus 1199B assessed as fold reduction of ciprofloxacin MIC at 3.12 ug/ml; how it was run: as §1
[10] = molecular target: T1, Quinolone resistance protein NorA (Staphylococcus aureus); assay: Inhibition of NorA efflux pump in Staphylococcus aureus 1199 assessed as fold reduction of ciprofloxacin MIC at 3.12 ug/ml; how it was run: as §1
[11] = molecular target: T1, Quinolone resistance protein NorA (Staphylococcus aureus); assay: Inhibition of NorA efflux pump in Staphylococcus aureus 1199B assessed as fold reduction of ciprofloxacin MIC at 12.5 ug/ml; how it was run: as §1
[12] = molecular target: T1, Quinolone resistance protein NorA (Staphylococcus aureus); assay: Inhibition of NorA efflux pump in Staphylococcus aureus 1199 assessed as fold reduction of ciprofloxacin MIC at 12.5 ug/ml; how it was run: as §1
[13] = molecular target: T1, Quinolone resistance protein NorA (Staphylococcus aureus); assay: Inhibition of NorA efflux pump in Staphylococcus aureus 1199B assessed as fold reduction of ciprofloxacin MIC at 100 ug/ml; how it was run: as §1
[14] = molecular target: T1, Quinolone resistance protein NorA (Staphylococcus aureus); assay: Inhibition of NorA efflux pump in Staphylococcus aureus 1199 assessed as fold reduction of ciprofloxacin MIC at 100 ug/ml; how it was run: as §1

In the case of N#Cc1cccc(NC(=O)/C=C/C=C/c2ccc3c(c2)OCO3)c1, the fold change (FC) [1] is reported as 4, the fold change (FC) [2] is reported as 2 and the fold change (FC) [3] is reported as 0. It also gave a fold change (FC) [4] of 0.
CC(C)c1cc2c(c(O)c1O)[C@@]1(C(=O)O)CCCC(C)(C)[C@@H]1CC2 showed a fold change (FC) [5] of 2 and a fold change (FC) [6] of 2.
CCCNC(=O)/C=C/C=C/c1ccc2c(c1)OCO2 showed a fold change (FC) [7] of 0 and a fold change (FC) [8] of 0.
CC(=O)Nc1ccccc1NC(=O)/C=C/C=C/c1ccc2c(c1)OCO2 showed a fold change (FC) [5] of 4, a fold change (FC) [1] of 2 and a fold change (FC) [6] of 2. For the same compound, the fold change (FC) [3] was 0.
Work on O=C(/C=C/C=C/c1ccc2c(c1)OCO2)Nc1ccc2ncsc2c1 yielded a fold change (FC) [9] of 2 and a fold change (FC) [10] of 0.
CN1CCN(C(=O)/C=C/C=C/c2ccc3c(c2)OCO3)CC1 showed a fold change (FC) [5] of 2 and a fold change (FC) [6] of 0.
Compound N#Cc1cccc(NC(=O)CCCCc2ccc3c(c2)OCO3)c1 has a fold change (FC) [7] of 0 and a fold change (FC) [8] of 0.
O=C(/C=C/C=C/c1ccc2c(c1)OCO2)Nc1ccc(CO)cc1 showed a fold change (FC) [1] of 2 and a fold change (FC) [3] of 0.
In the case of N#CCc1ccccc1NC(=O)/C=C/C=C/c1ccc2c(c1)OCO2, the fold change (FC) [7] is reported as 0 and the fold change (FC) [8] is reported as 0.
With O=C(/C=C/C=C/c1ccc2c(c1)OCO2)Nc1ccc(C(=O)Nc2ccccc2)cc1 the fold change (FC) [5] was 4, the fold change (FC) [9] was 2 and the fold change (FC) [6] was 0. The fold change (FC) [10] was 0.
In the case of CC[C@H](CO)NC(=O)/C=C/C=C/c1ccc2c(c1)OCO2, the fold change (FC) [7] is reported as 0 and the fold change (FC) [8] is reported as 0.
N#Cc1ccc(NC(=O)/C=C/C=C/c2ccc3c(c2)OCO3)cc1 showed a fold change (FC) [5] of 2 and a fold change (FC) [6] of 0.
CC(=O)Nc1cccc(NC(=O)/C=C/C=C/c2ccc3c(c2)OCO3)c1 gave a fold change (FC) [11] of 4, a fold change (FC) [1] of 2 and a fold change (FC) [12] of 2. The fold change (FC) [3] was 0.
COC(=O)[C@H]1[C@H]2C[C@@H]3c4[nH]c5cc(OC)ccc5c4CCN3C[C@H]2C[C@@H](OC(=O)c2cc(OC)c(OC)c(OC)c2)[C@@H]1OC was tested, and the fold change (FC) [5] was 4 and the fold change (FC) [6] was 2.
For CCCCNC(=O)/C=C/C=C/c1ccc2c(c1)OCO2, the fold change (FC) [13] was 0 and the fold change (FC) [14] was 0.
In the case of CC(C)CNC(=O)/C=C/C=C/c1ccc2c(c1)OCO2, the fold change (FC) [5] is reported as 2 and the fold change (FC) [6] is reported as 0.
For O=C(/C=C/C=C/c1ccc2c(c1)OCO2)Nc1ccccc1CO, the fold change (FC) [5] was 2 and the fold change (FC) [6] was 0.
For O=C(CCCCc1ccc2c(c1)OCO2)Nc1ccc(C(=O)Nc2ccccc2)cc1, the fold change (FC) [7] was 0 and the fold change (FC) [8] was 0.
For NC(=O)c1ccc(NC(=O)/C=C/C=C/c2ccc3c(c2)OCO3)cc1, the fold change (FC) [5] was 2 and the fold change (FC) [6] was 0.
CC[C@@H](CO)NC(=O)/C=C/C=C/c1ccc2c(c1)OCO2 gave a fold change (FC) [5] of 2 and a fold change (FC) [6] of 0.
COc1ccc(NC(=O)/C=C/C=C/c2ccc3c(c2)OCO3)cc1 gave a fold change (FC) [7] of 0 and a fold change (FC) [8] of 0.
CC(=O)Nc1ccc(NC(=O)/C=C/C=C/c2ccc3c(c2)OCO3)cc1 gave a fold change (FC) [5] of 4, a fold change (FC) [1] of 2 and a fold change (FC) [6] of 2. It also gave a fold change (FC) [3] of 0.
O=C(/C=C/C=C/c1ccc2c(c1)OCO2)Nc1ccccc1 gave a fold change (FC) [11] of 2 and a fold change (FC) [12] of 2.
O=C(/C=C/C=C/c1ccc2c(c1)OCO2)N1CCOCC1 was tested, and the fold change (FC) [7] was 0 and the fold change (FC) [8] was 0.
N#CCc1ccc(NC(=O)/C=C/C=C/c2ccc3c(c2)OCO3)cc1 showed a fold change (FC) [5] of 2 and a fold change (FC) [6] of 0.
Work on Cc1ccccc1NC(=O)/C=C/C=C/c1ccc2c(c1)OCO2 yielded a fold change (FC) [7] of 0 and a fold change (FC) [8] of 0.
O=C(/C=C/C=C/c1ccc2c(c1)OCO2)NCC(O)c1ccccc1 (stereo not given) showed a fold change (FC) [11] of 2 and a fold change (FC) [12] of 0.
O=C(/C=C/C=C/c1ccc2c(c1)OCO2)Nc1ccc(NC(=O)c2ccccc2)cc1 gave a fold change (FC) [9] of 2 and a fold change (FC) [10] of 0.
With O=C(/C=C/C=C/c1ccc2c(c1)OCO2)Nc1ccc2c(c1)OCO2 the fold change (FC) [7] was 0 and the fold change (FC) [8] was 0.
Work on CC(C)N(C(=O)/C=C/C=C/c1ccc2c(c1)OCO2)C(C)C yielded a fold change (FC) [5] of 2 and a fold change (FC) [6] of 2.
In the case of CCN(CC)C(=O)/C=C/C=C/c1ccc2c(c1)OCO2, the fold change (FC) [5] is reported as 2 and the fold change (FC) [6] is reported as 0.
With CC(C)CNC(=O)CCCCc1ccc2c(c1)OCO2 the fold change (FC) [7] was 0 and the fold change (FC) [8] was 0.
For O=C(/C=C/C=C/c1ccc2c(c1)OCO2)Nc1cccc(CO)c1, the fold change (FC) [5] was 2 and the fold change (FC) [6] was 0.
CC(C)NC(=O)/C=C/C=C/c1ccc2c(c1)OCO2 gave a fold change (FC) [5] of 2 and a fold change (FC) [6] of 0.
O=C(/C=C/C=C/c1ccc2c(c1)OCO2)Nc1nc2ccccc2s1 showed a fold change (FC) [1] of 2 and a fold change (FC) [3] of 2.

Reference: ChEMBL document CHEMBL1142529
